{"source": "ChEMBL document CHEMBL3259694", "about": "“Design and synthesis of molecular probes for the determination of the target of the anthelmintic drug praziquantel” (Bioorg Med Chem Lett, 2014)", "key": {"Schistosoma mansoni [1]": {"system": "Schistosoma mansoni", "assay": "Anthelmintic activity against sexually mature Schistosoma mansoni PR-1 adult worm assessed immediate worm paralysis by stereomicroscopic analysis", "type": "functional, organism-based", "method_in_brief": "(§1)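 Adult male worms were watched for contraction, shortening or paralysis at once on addition of the compound. Worms were then kept overnight in its presence before washout.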"}, "Schistosoma mansoni [2]": {"system": "Schistosoma mansoni", "assay": "Anthelmintic activity against sexually mature Schistosoma mansoni PR-1 adult worm assessed immediate worm contraction by stereomicroscopic analysis", "type": "functional, organism-based", "method_in_brief": "as §1"}, "Schistosoma mansoni [3]": {"system": "Schistosoma mansoni", "assay": "Anthelmintic activity against sexually mature Schistosoma mansoni PR-1 adult worm assessed as parasite death incubated for overnight measured after 7 days drug wash-out period by stereomicroscopic analysis", "type": "functional, organism-based", "details": "PR-1, 168 h", "method_in_brief": "(§2)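 Adult male worms exposed in vitro overnight to a range of concentrations, then washed and kept 7 days in drug-free medium. Motility, contraction and survival were scored at day 7. EC50 was taken from dose-response curves of percent worms alive at day 7 against log concentration, as mean and SEM of three replicates, with 95% confidence intervals.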"}, "Schistosoma mansoni [4]": {"system": "Schistosoma mansoni", "assay": "Anthelmintic activity against sexually mature Schistosoma mansoni PR-1 adult worm assessed as worm contractility without movement at >40 uM incubated for overnight measured after 7 days drug wash-out period by stereomicroscopic analysis", "type": "functional, organism-based", "method_in_brief": "as §2"}, "[5]": {"assay": "Solubility in 1% DMSO at 300 uM", "type": "physicochemical"}, "Schistosoma mansoni [6]": {"system": "Schistosoma mansoni", "assay": "Anthelmintic activity against sexually mature Schistosoma mansoni PR-1 adult worm assessed immediate worm shortening by stereomicroscopic analysis", "type": "functional, organism-based", "method_in_brief": "as §1"}, "Schistosoma mansoni [7]": {"system": "Schistosoma mansoni", "assay": "Anthelmintic activity against sexually mature Schistosoma mansoni PR-1 adult worm assessed as loosely curled worm with little movement at >100 uM incubated for overnight measured after 7 days drug wash-out period by stereomicroscopic analysis", "type": "functional, organism-based", "method_in_brief": "as §2"}, "[8]": {"assay": "Solubility in 1% DMSO at >300 uM", "type": "physicochemical"}, "Schistosoma mansoni [9]": {"system": "Schistosoma mansoni", "assay": "Anthelmintic activity against sexually mature Schistosoma mansoni PR-1 adult worm assessed as parasite death by measuring worm contractility at 0.3 uM incubated for overnight measured after 7 days drug wash-out period by stereomicroscopic analysis", "type": "functional, organism-based", "method_in_brief": "as §2"}, "Schistosoma mansoni [10]": {"system": "Schistosoma mansoni", "assay": "Anthelmintic activity against sexually mature Schistosoma mansoni PR-1 adult worm assessed as parasite death by measuring worm contractility at 1 uM incubated for overnight measured after 7 days drug wash-out period by stereomicroscopic analysis", "type": "functional, organism-based", "method_in_brief": "as §2"}, "Schistosoma mansoni [11]": {"system": "Schistosoma mansoni", "assay": "Anthelmintic activity against sexually mature Schistosoma mansoni PR-1 adult worm assessed as worm contractility and little movement at >60 uM incubated for overnight measured after 7 days drug wash-out period by stereomicroscopic analysis", "type": "functional, organism-based", "method_in_brief": "as §2"}}, "note": "pEC50: −log10 of the molar value. The source made the active and inactive calls. No cut-off for these calls is given here."}
{"smiles": "Cc1cc(C)n2c1C=C1C=CC(CCC(=O)N3CC(=O)N4CCc5ccccc5[C@@H]4C3)=[N+]1[B-]2(F)F", "values": [{"measurement": "Activity", "setting": "Schistosoma mansoni [1]", "value": "inactive"}, {"measurement": "Activity", "setting": "Schistosoma mansoni [2]", "value": "inactive"}, {"measurement": "pEC50", "setting": "Schistosoma mansoni [3]", "value": 4.27}, {"measurement": "Activity", "setting": "Schistosoma mansoni [4]", "value": "Active"}]}
{"smiles": "C#CCN(C(=O)c1ccc(C2(C(F)(F)F)N=N2)cc1)c1ccc(C(=O)N2CC(=O)N3CCc4ccccc4[C@@H]3C2)cc1", "values": [{"measurement": "solubility", "setting": "[5]", "value": "soluble"}, {"measurement": "Activity", "setting": "Schistosoma mansoni [6]", "value": "inactive"}, {"measurement": "Activity", "setting": "Schistosoma mansoni [2]", "value": "inactive"}, {"measurement": "Activity", "setting": "Schistosoma mansoni [7]", "value": "Active"}, {"measurement": "pEC50", "setting": "Schistosoma mansoni [3]", "value": 3.88}]}
{"smiles": "C#CCN(Cc1ccc(C(=O)N2CC(=O)N3CCc4ccccc4[C@@H]3C2)cc1)C(=O)CCCCCNC(=O)CCC1(C)N=N1", "values": [{"measurement": "solubility", "setting": "[8]", "value": "soluble"}, {"measurement": "pEC50", "setting": "Schistosoma mansoni [3]", "value": "< 3.52"}]}
{"smiles": "O=C(C1CCCCC1)N1CC(=O)N2CCc3ccccc3[C@@H]2C1", "note": "[PRAZIQUANTEL, (R)-]", "values": [{"measurement": "Activity", "setting": "Schistosoma mansoni [9]", "value": "Active"}, {"measurement": "pEC50", "setting": "Schistosoma mansoni [3]", "value": 6.30}]}
{"smiles": "O=C(C1CCCCC1)N1CC(=O)N2CCc3ccccc3C2C1", "note": "(racemic) [PRAZIQUANTEL]", "values": [{"measurement": "pEC50", "setting": "Schistosoma mansoni [3]", "value": 5.60}, {"measurement": "Activity", "setting": "Schistosoma mansoni [10]", "value": "Active"}]}
{"smiles": "O=C(C1CCCCC1)N1CC(=O)N2CCc3ccccc3[C@H]2C1", "values": [{"measurement": "pEC50", "setting": "Schistosoma mansoni [3]", "value": 4.11}, {"measurement": "Activity", "setting": "Schistosoma mansoni [11]", "value": "Active"}]}
